# Measurements as given in ChEMBL document CHEMBL1124327, “Synthesis and structure-activity relationships of 2-substituted-6-(dimethylamino)-9-(4-methylbenzyl)-9H-purines with antirhinovirus activity” (J Med Chem, 1989).
# pIC50: −log10 of the molar value.
# Tests used:
# [1] = Compound was tested for anti-rhinovirus type 1B activity in a plaque inhibition assay using monolayers of M-HeLa cells; format: functional, cell-based; conditions: Homo sapiens
# Homo sapiens = species on record: Homo sapiens; assay: Inhibition of plaque formation at 8 uM concentration; format: functional
# Enterovirus [2] = assay: Inhibitory concentration against rhinovirus 30; format: functional, organism-based
# Enterovirus [3] = assay: Inhibitory concentration against rhinovirus 19; format: functional, organism-based
# Enterovirus [4] = assay: Inhibitory concentration against Rhinovirus 2; format: functional, organism-based
# Enterovirus [5] = assay: Inhibitory concentration against rhinovirus 16; format: functional, organism-based
# Enterovirus [6] = assay: Inhibitory concentration against rhinovirus 15; format: functional, organism-based
# Enterovirus [7] = assay: Inhibitory concentration against rhinovirus 3; format: functional, organism-based
# Enterovirus [8] = assay: Inhibitory concentration against rhinovirus 4; format: functional, organism-based
# Enterovirus [9] = assay: Inhibitory concentration against rhinovirus 13; format: functional, organism-based
# Enterovirus [10] = assay: Inhibitory concentration against rhinovirus 31; format: functional, organism-based
# Enterovirus [11] = assay: Inhibitory concentration against rhinovirus 21; format: functional, organism-based
# Enterovirus [12] = assay: Inhibitory concentration against rhinovirus 29; format: functional, organism-based
# rhinovirus B14 [13] = assay: Inhibitory concentration against rhinovirus 14; format: functional, organism-based, Enterovirus; conditions: Rhinovirus B
# Enterovirus [14] = assay: Inhibitory concentration against rhinovirus 1A; format: functional, organism-based
# Enterovirus [15] = assay: Inhibitory concentration against rhinovirus 18; format: functional, organism-based
# Enterovirus [16] = assay: Inhibitory concentration against rhinovirus 5; format: functional, organism-based
# Enterovirus [17] = assay: Inhibitory concentration against rhinovirus 8; format: functional, organism-based
# Enterovirus [18] = assay: Inhibitory concentration against rhinovirus 1B; format: functional, organism-based
# Method in brief: (§1)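 Plaque reduction assay against rhinovirus 1B in M-HeLa cell monolayers. IC50 is the concentration giving 50% reduction of plaque formation; pI50 is taken as log (1000/IC50). A reference antiviral was run as a control.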
# Enterovirus [19] = assay: Inhibitory concentration against rhinovirus 9; format: functional, organism-based
# Enterovirus [20] = assay: Inhibitory concentration against Rhinovirus 1B; format: functional, organism-based; method in brief: as §1
# Enterovirus [21] = assay: Inhibitory concentration against Rhinovirus 1A; format: functional, organism-based
# Enterovirus [22] = assay: Inhibitory concentration against Rhinovirus 12; format: functional, organism-based
# Enterovirus [23] = assay: Inhibitory concentration against Rhinovirus 15; format: functional, organism-based
# Enterovirus [24] = assay: Inhibition of plaque formation at 8 uM concentration against Rhinovirus 5; format: functional, organism-based
# Enterovirus [25] = assay: Inhibition of plaque formation at 2.5 uM concentration against Rhinovirus 3; format: functional
# Enterovirus [26] = assay: Inhibitory concentration against Rhinovirus 13; format: functional, organism-based
# rhinovirus B14 [27] = assay: Inhibitory concentration against Rhinovirus 14; format: functional, organism-based, Enterovirus; conditions: Rhinovirus B
# Enterovirus [28] = assay: Inhibitory concentration against Rhinovirus 9; format: functional, organism-based
smiles,measurement,setting,value
CNc1nc(N(C)C)c2ncn(Cc3ccc(C)cc3)c2n1,pIC50,[1],5.33
Cc1ccc(Cn2cnc3c(N(C)C)nc(S(C)(=O)=O)nc32)cc1,inhibition,Homo sapiens,24%
same,pIC50,[1],4.60
CSc1nc(N(C)C)c2ncn(Cc3ccc(C)cc3)c2n1,pIC50,[1],6.47
Cc1ccc(Cn2cnc3c(N(C)C)nc(C)nc32)cc1,pIC50,[1],6.10
Cc1ccc(Cn2cnc3c(N(C)C)nc(N(C)C)nc32)cc1,pIC50,Enterovirus [2],5.54
same,pIC50,Enterovirus [3],< 4.70
same,pIC50,Enterovirus [4],5.51
same,pIC50,Enterovirus [5],< 4.70
same,pIC50,Enterovirus [6],< 5.00
same,pIC50,Enterovirus [7],< 5.00
same,pIC50,Enterovirus [8],< 5.00
same,pIC50,Enterovirus [9],4.89
same,pIC50,Enterovirus [10],4.82
same,pIC50,Enterovirus [11],< 4.70
same,pIC50,Enterovirus [12],5.31
same,pIC50,rhinovirus B14 [13],5.10
same,pIC50,Enterovirus [14],> 5.92
same,pIC50,Enterovirus [15],5.08
same,pIC50,Enterovirus [16],4.75
same,pIC50,Enterovirus [17],4.85
same,pIC50,Enterovirus [18],5.96
same,pIC50,Enterovirus [19],5.46
same,pIC50,[1],5.96
CCc1nc(N(C)C)c2ncn(Cc3ccc(C)cc3)c2n1,pIC50,[1],5.64
Cc1ccc(Cn2cnc3c(N(C)C)nc(F)nc32)cc1,pIC50,[1],6.47
Cc1ccc(Cn2cnc3c(N(C)C)nc(Cl)nc32)cc1,pIC50,[1],7.10
Cc1ccc(Cn2cnc3c(N(C)C)nc(C(F)(F)F)nc32)cc1,pIC50,Enterovirus [4],5.24
same,pIC50,Enterovirus [20],7.52
same,pIC50,Enterovirus [21],7.00
same,pIC50,Enterovirus [22],5.59
same,pIC50,Enterovirus [23],6.00
same,Inhibition,Enterovirus [24],18%
same,inhibition at 2.5 µM,Enterovirus [25],43%
same,pIC50,Enterovirus [26],5.59
same,pIC50,rhinovirus B14 [27],5.92
same,pIC50,Enterovirus [28],6.46
same,pIC50,[1],7.52
Cc1ccc(Cn2cnc3c(N(C)C)nc(N)nc32)cc1,pIC50,[1],4.51
Cc1ccc(Cn2cnc3c(N(C)C)ncnc32)cc1,pIC50,[1],5.07
